Source: ChEMBL document CHEMBL4765328 (Eur J Med Chem, 2020)
Activity calls are given as the source filed them. The rule behind the calls is not given here.

Legend:
[1] = tested on: HeLa; assay: Antiproliferative activity against human HeLa cells assessed as inhibition of cell growth; type: functional, cell-based
Method in brief: (§1)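 Growth inhibition of cancer cell lines read from dose-response curves; IC50 as mean ± SEM of at least three independent experiments.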

[2] = tested on: HT-29; assay: Antiproliferative activity against human HT-29 cells assessed as inhibition of cell growth; type: functional, cell-based; method in brief: as §1
[3] = tested on: HL-60; assay: Antiproliferative activity against human HL-60 cells assessed as inhibition of cell growth; type: functional, cell-based; method in brief: as §1
[4] = tested on: SEM cells; assay: Antiproliferative activity against human SEM cells assessed as inhibition of cell growth; type: functional, cell-based
Method in brief: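 Compounds from 10 mM DMSO stocks; final DMSO ≤0.25%. Growth inhibition of cancer cell lines read from dose-response curves; IC50 as mean ± SEM of at least three independent experiments.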

[5] = Cytotoxicity against human PBL assessed as inhibition of cell growth; type: cell-based; settings: peripheral blood lymphocytes (PBL)
Method in brief: (§2)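 Peripheral blood lymphocytes from healthy donors, tested either unstimulated or stimulated with PHA; DMSO ≤0.25% final. Values are mean ± SEM of three separate experiments.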

[6] = Cytotoxicity against PHA-stimulated human PBL assessed as inhibition of cell growth; type: cell-based; settings: PHA-stimulated peripheral blood lymphocytes (PBL); method in brief: as §2
[7] = tested on: HeLa; assay: Induction of microtubule network depolymerization in human HeLa cells assessed as appearance of disorganised microtubules at 10 nM after 24 hrs by immunofluorescence staining based confocal microscopic analysis; type: cell-based
Method in brief: (§3)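 HeLa cells treated 24 h at 10, 50 or 100 nM. They were then fixed in cold 4% formaldehyde for 15 min and stained with anti-β-tubulin for 2 h at room temperature. Alexa 488 secondary and DAPI counterstain followed; imaged by confocal microscopy at 20X.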

[8] = tested on: HeLa; assay: Induction of microtubule network depolymerization in human HeLa cells assessed as appearance of disorganised microtubules at 50 nM after 24 hrs by immunofluorescence staining based confocal microscopic analysis; type: cell-based; method in brief: as §3
[9] = tested on: HeLa; assay: Downregulation of BubR1 expression in human HeLa cells at 10 nM after 24 hrs by Western blot analysis; type: functional, cell-based
Method in brief: (§4)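 HeLa cells treated 24 or 48 h, then washed in cold PBS and lysed in 0.1% Triton X-100/RNase A at 0 °C. Lysates were cleared at 15,000 x g. 10 µg protein was run on SDS-PAGE and blotted to PVDF, blocked in 5% BSA, and probed 2 h at room temperature with primary antibodies. HRP secondary and ECL detection followed; β-actin reprobe served as loading control.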

[10] = tested on: HeLa; assay: Downregulation of BubR1 expression in human HeLa cells at 10 nM after 48 hrs by Western blot analysis; type: functional, cell-based; method in brief: as §4
[11] = tested on: HeLa; assay: Induction of apoptosis in human HeLa cells assessed as viable cells at 10 nM measured after 24 hrs by Annexin V-FITC/propidium iodide staining based flow cytometry (reference value: 89.57 %); type: functional; settings: read-out: Activity
[12] = tested on: HeLa; assay: Induction of apoptosis in human HeLa cells assessed as early apoptotic cells at 10 nM measured after 24 hrs by Annexin V-FITC/propidium iodide staining based flow cytometry (reference value: 2.1 %); type: functional
[13] = tested on: HeLa; assay: Induction of apoptosis in human HeLa cells assessed as early apoptotic cells at 10 nM measured after 48 hrs by Annexin V-FITC/propidium iodide staining based flow cytometry (reference value: 2.1 %); type: functional
[14] = tested on: HeLa; assay: Induction of mitochondrial membrane potential loss in human HeLa cells assessed as cells with depolarized mitochondrial membrane at 10 nM after 24 hrs by JC-1 dye-based flow cytometric analysis (reference value: 5.7 %); type: functional
[15] = tested on: HeLa; assay: Induction of mitochondrial membrane potential loss in human HeLa cells assessed as cells with depolarized mitochondrial membrane at 10 nM after 48 hrs by JC-1 dye-based flow cytometric analysis (reference value: 5.7 %); type: functional
[16] = tested on: HeLa; assay: Induction of apoptosis in human HeLa cells assessed as increase in PARP cleavage at 10 nM after 24 hrs by Western blot analysis; type: functional, cell-based; method in brief: as §4
[17] = tested on: HeLa; assay: Induction of apoptosis in human HeLa cells assessed as increase in bcl-2 phosphorylation at 10 nM after 48 hrs by Western blot analysis; type: functional, cell-based; method in brief: as §4
[18] = tested on: HeLa; assay: Induction of apoptosis in human HeLa cells assessed as reduction in mcl-1 protein expression at 10 nM after 24 hrs by Western blot analysis; type: functional, cell-based
[19] = tested on: HUVEC; assay: Antivascular activity against HUVEC assessed as inhibition of capillary like tube formation at 10 nM incubated for 1 hr by matrigel based assay; type: functional, cell-based; settings: Homo sapiens
Method in brief: (§5)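 HUVECs used at passages 1–6 in M200 with low-serum growth supplement. 6 x 10^4 cells seeded on gelled Matrigel (37 °C, 30 min) and left 6 h to form tubes. Preformed networks then treated 1 h at 10 or 100 nM and photographed at five fields per well. Image analysis gave segment length, mesh area and number, covered area and branch points; three independent experiments.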

[20] = tested on: HUVEC; assay: Antivascular activity against HUVEC assessed as inhibition of capillary like tube formation at 100 nM incubated for 1 hr by matrigel based assay; type: functional, cell-based; settings: Homo sapiens; method in brief: as §5
[21] = Antitumor activity mouse E0771 cells implanted in C57BL/6 mouse assessed as reduction tumor mass at 5 mg/kg, ip administered every other day relative to control; type: functional, EO771; parameters: scale not given: the % may be the effect or the level left
Method in brief: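 Seven-week-old female C57BL/6 mice received 4 x 10^5 E0771 cells orthotopically in the mammary fat pad and were randomized once tumors were palpable. Dosing was ip every other day at 5 or 15 mg/kg, with DMSO vehicle in 100 µL. Caliper volume was V=(D×d²)/2, and tumor weight was taken at endpoint; n=5/group. Analysis used two-way ANOVA with Bonferroni.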

[22] = Cytotoxicity against mouse E0771 cells assessed as cell growth inhibition after 72 hrs by MTT assay; type: functional; settings: EO771
[23] = tested on: HL-60; assay: Potency index, ratio […] for human HL-60 cells assessed as inhibition of cell growth; type: functional
[24] = tested on: Jurkat; assay: Potency index, ratio of CA-4 IC50 to compound IC50 for human Jurkat cells assessed as inhibition of cell growth; type: functional
[25] = tested on: Daoy; assay: Potency index, ratio of CA-4 IC50 to compound IC50 for human Daoy cells assessed as inhibition of cell growth; type: functional

For `CCOc1ccc2c(C(=O)c3cc(OC)c(OC)c(OC)c3)c(N)oc2c1`, the IC50 [1] was 2.8 nM, the IC50 [2] was 2.1 nM and the IC50 [3] was 2.7 nM. It also gave an IC50 [4] of 0.31 nM, a GI50 [5] of 8700 nM and a GI50 [6] of over 10000 nM. For the same compound, the Activity [7] was “Active”, the Activity [8] was “Active” and the Activity [9] was “Active”. For the same compound, the Activity [10] was “Active”, the viability at 0.01 µM [11] was 64.5% and the Activity [12] was 6.72%. The Activity [13] was 23.53%, the Activity [14] was 24.3% and the Activity [15] was 54.7%. For the same compound, the Activity [16] was “Active”, the Activity [17] was “Active” and the Activity [18] was “Active”. For the same compound, the Activity [19] was “Active”, the Activity [20] was “Active” and the Activity [21] was 16.9%. For the same compound, the GI50 [22] was 15.6 nM, the “Ratio IC50” value [23] was 3 and the “Ratio IC50” value [24] was 3. For the same compound, the “Ratio IC50” value [25] was 2460.
